ChEMBL document CHEMBL1255440, “An antimicrobial peptide that targets DNA repair intermediates in vitro inhibits Salmonella growth within murine macrophages” (Antimicrob Agents Chemother, 2010)
Calls of active or inactive are those of the source. The rule behind the calls is not given here.

Assays:
J774.A1 [1] = experiment: Cytotoxicity against mouse J774A1 cells assessed as metabolic activity at 50 uM after 24 hrs by MTT assay; type: ADME, cell-based; details: j774.a1, 24 h
Method in brief: (§1)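 Cells seeded at 40,000/well in 96-well plates, overnight 37°C 5% CO2, then treated 24 h in fresh DMEM. MTT (4 mg/ml stock in PBS) added for up to 3 h. Formazan solubilized overnight at 37°C in SDS/dimethylformamide/acid lysis buffer, OD read at 575 nm. Paired t tests.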

[2] = Cytotoxicity against mouse J774A1 cells assessed as live cells at 50 uM by calcein AM assay; type: cell-based, J774.A1; details: read-out: Activity
Method in brief: (§2)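 Cells seeded at 300,000/well and allowed to adhere, then given fresh DMEM with or without peptide for 24 h. Cells trypsinized, stained with a mammalian Live/Dead viability/cytotoxicity kit and analyzed by flow cytometry. Wilcoxon exact test.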

J774.A1 [3] = experiment: Drug uptake in mouse J774A1 cells at 1 uM after 4 hrs by confocal laser microscopy; type: ADME, cell-based; details: j774.a1, 4 h
Method in brief: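 Cells were seeded at 200,000 per chamber-slide well and left to adhere overnight at 37°C. They were then exposed in DMEM to peptide carrying an N-terminal rhodamine label, at 37°C or, where stated, 4°C. Cells were washed three times in PBS, fixed in 4% paraformaldehyde for 30 min, and mounted in antifade. Optical slices near the cell centre were imaged by confocal laser microscopy.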

Salmonella typhimurium [4] = experiment: Antibacterial activity against 10 MOI Salmonella enterica subsp. enterica serovar Typhimurium G785 transfected with SOS-inducible beta-galactosidase reporter infected in mouse J774A1 cells assessed as bacterial number at 150 uM after 24 hrs postinfection; type: functional, J774.A1
Method in brief: (§3)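 J774A.1 cells infected at MOI 10 with sulA promoter-lacZ reporter strain G785 using the gentamicin-protection protocol, treated with peptide (DMSO vehicle controls) plus 15 μg/ml gentamicin for 4 or 24 h. Released bacteria were plated for colony counts in parallel, and were incubated with 33 μM C12FDG (with 0.2 mM EDTA) in LB for 2 h at 37°C. Flow cytometry gave % fluorescein-positive among LPS-antibody-positive particles; Wilcoxon exact test.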

Salmonella typhimurium [5] = experiment: Antibacterial activity against 10 MOI Salmonella enterica subsp. enterica serovar Typhimurium G785 transfected with SOS-inducible beta-galactosidase reporter infected in mouse J774A1 cells assessed as SOS induction at 100 uM after 4 hrs postinfection; type: functional, J774.A1; method in brief: as §3
Salmonella typhimurium [6] = experiment: Antibacterial activity against 1 MOI Salmonella enterica subsp. enterica serovar Typhimurium infected in mouse peritoneal macrophages assessed as reduction in bacterial growth at 100 uM after 24 hrs; type: functional; design: scale not given: the % may be the effect or the level left
Method in brief: (§4)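 J774A.1 cells or thioglycolate-elicited BALB/c peritoneal macrophages seeded at 200,000/well, overnight 37°C 5% CO2; infected with GFP strain SDT1416, 1 h invasion, washed, 1 h in DMEM with 15 μg/ml gentamicin. Then fresh DMEM plus 15 μg/ml gentamicin with or without peptide (DMSO vehicle) for 24 h at 37°C; macrophages lysed with 1% Triton X-100, plated on LB agar for CFU.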

[7] = Drug uptake in mouse peritoneal macrophages assessed as dimer to monomer peptide ratio at 100 uM after 24 hrs at 37 degC by HPLC analysis; type: ADME, cell-based; details: peritoneal macrophage cell
Method in brief: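 Macrophages were elicited in 8–12-week-old female BALB/c mice with 4% thioglycolate i.p. and harvested by lavage 4 days later. Cells were seeded at 300,000 per well for 24 h, then given unlabeled peptide in DMEM for 24 h at 37°C. Lysates were run on reverse-phase HPLC at A280. Monomer (17.5 min) and dimer (17.75 min) peak areas were compared with a standard curve. Concentration assumed 1 pl per cell; values are means of three determinations.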

Salmonella typhimurium [8] = experiment: Antibacterial activity against 1 MOI Salmonella enterica subsp. enterica serovar Typhimurium infected in mouse J774A1 cells assessed as reduction in bacterial growth at 50 uM after 24 hrs; type: functional, J774.A1; design: scale not given: the % may be the effect or the level left; method in brief: as §4
Salmonella typhimurium [9] = experiment: Antibacterial activity against 10 MOI Salmonella enterica subsp. enterica serovar Typhimurium G785 transfected with SOS-inducible beta-galactosidase reporter infected in mouse J774A1 cells assessed as SOS induction at 150 uM after 4 hrs postinfection; type: functional, J774.A1; method in brief: as §3
[10] = Cytotoxicity against mouse peritoneal macrophages assessed as metabolic activity upto 100 uM after 24 hrs by MTT assay; type: ADME, cell-based; details: peritoneal macrophage cell; method in brief: as §1
Salmonella typhimurium [11] = experiment: Antibacterial activity against 1 MOI Salmonella enterica subsp. enterica serovar Typhimurium infected in mouse J774A1 cells assessed as reduction in bacterial growth at 2.5 times MIC; type: functional, organism-based; details: J774.A1; method in brief: as §4
J774.A1 [12] = experiment: Drug uptake in mouse J774A1 cells assessed as dimer to monomer peptide ratio at 50 uM after 5 hrs at 4 degC by HPLC analysis; type: ADME, cell-based; details: j774.a1, 5 h
Method in brief: (§5)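 J774A.1 cells were incubated with unlabeled peptide for 5 or 24 h at 37°C or 4°C, washed in ice-cold PBS and lysed with NP-40 buffer. Lysates were run on reverse-phase HPLC with an acetonitrile/0.1% TFA gradient and A280 fractions. Monomer (~17.5 min) and dimer (~17.75 min) peak areas were compared against a standard curve. Intracellular mM was calculated using 300,000 cells and 1 pl/cell, with concentration expressed as monomer mass.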

Salmonella typhimurium [13] = experiment: Antibacterial activity against 1 MOI Salmonella enterica subsp. enterica serovar Typhimurium infected in mouse peritoneal macrophages assessed as reduction in bacterial growth at 150 uM after 24 hrs relative to DMEM control; type: functional; design: scale not given: the % may be the effect or the level left; method in brief: as §4
J774.A1 [14] = experiment: Drug uptake in mouse J774A1 cells assessed as total peptide concentration at 100 uM after 5 hrs at 37 degC by HPLC analysis; type: ADME, cell-based; details: j774.a1, 5 h; method in brief: as §5
[15] = Cytotoxicity against mouse peritoneal macrophages assessed as dead cells at 50 uM by propidium iodide assay; type: cell-based; details: peritoneal macrophage cell; method in brief: as §2
J774.A1 [16] = experiment: Drug uptake in mouse J774A1 cells assessed as total peptide concentration at 50 uM after 24 hrs at 37 degC by HPLC analysis; type: ADME, cell-based; details: j774.a1, 24 h
Method in brief: (§6)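 J774A.1 cells were seeded at 300,000 per well and allowed to adhere for 24 h at 37°C in 5% CO2. Medium was replaced with DMEM containing unlabeled peptide, and cells were held at 37°C or 4°C. After three washes in ice-cold PBS, cells were lysed in NP-40 buffer and debris spun out. Reverse-phase HPLC was read at 280 nm. Peaks at 17.5 and 17.75 min were integrated against a standard curve. Intracellular mM was calculated from 300,000 cells at 1 pl each, using monomer mass.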

Salmonella typhimurium [17] = experiment: Antibacterial activity against 1 MOI Salmonella enterica subsp. enterica serovar Typhimurium infected in mouse peritoneal macrophages assessed as reduction in bacterial growth at 150 uM after 24 hrs relative to DMSO control; type: functional; design: scale not given: the % may be the effect or the level left; method in brief: as §4
J774.A1 [18] = experiment: Drug uptake in mouse J774A1 cells assessed as dimer to monomer peptide ratio at 150 uM after 5 hrs at 4 degC by HPLC analysis; type: ADME, cell-based; details: j774.a1, 5 h; method in brief: as §5
J774.A1 [19] = experiment: Drug uptake in mouse J774A1 cells assessed as total peptide concentration at 50 uM after 5 hrs at 37 degC by HPLC analysis; type: ADME, cell-based; details: j774.a1, 5 h; method in brief: as §6
J774.A1 [20] = experiment: Drug uptake in mouse J774A.1 cells assessed as dimer to monomer peptide ratio at 150 uM after 24 hrs at 4 degC by HPLC analysis; details: J774A.1, 24 h
Salmonella typhimurium [21] = experiment: Antibacterial activity against 10 MOI Salmonella enterica subsp. enterica serovar Typhimurium G785 transfected with SOS-inducible beta-galactosidase reporter infected in mouse J774A1 cells assessed as bacterial number at 100 uM after 24 hrs postinfection; type: functional, J774.A1; method in brief: as §3

Structure (SMILES): N=C(N)NCCC[C@@H](NC(=O)[C@@H](CS)NC(=O)[C@@H](Cc1ccc(O)cc1)NC(=O)[C@@H](Cc1c[nH]c2ccccc12)NC(=O)[C@@H](CCCNC(=N)N)NC(=O)[C@H](N)Cc1c[nH]c2ccccc12)C(=O)O
- Activity (J774.A1 [1]): Non-toxic
- viability at 50 µM [2]: 93%
- Drug uptake (J774.A1 [3]): Active
- Activity (Salmonella typhimurium [4]): 1.9%
- Activity (Salmonella typhimurium [5]): 1.3%
- Activity (Salmonella typhimurium [6]): 45%
- Ratio [7]: 0.7
- Activity (Salmonella typhimurium [8]): 68.5%
- Activity (Salmonella typhimurium [9]): 8.5%
- Activity [10]: Non-toxic
- Activity (Salmonella typhimurium [11]): Active
- Ratio (J774.A1 [12]): 2.3
- Activity (Salmonella typhimurium [13]): 72.3%
- Drug uptake (J774.A1 [14]): 8 mM
- Activity [15]: 3.2%
- Drug uptake (J774.A1 [16]): 1.4 mM
- Activity (Salmonella typhimurium [17]): 83%
- Ratio (J774.A1 [18]): 8.8
- Drug uptake (J774.A1 [19]): 0.9 mM
- Ratio (J774.A1 [20]): 15.5
- Activity (Salmonella typhimurium [21]): 2.8%
